Test results as given in ChEMBL document CHEMBL3868590, “Quambalarine B, a Secondary Metabolite from Quambalaria cyanescens with Potential Anticancer Properties” (J Nat Prod, 2016).

Legend:
[1] = Cmax in human; format: ADME
Jurkat [2] = assay: Cytostatic activity against eFluor670-labelled human Jurkat cells assessed as live cells at 10 ng/ml measured immediately after compound addition by Hoechst-33258 staining-based FACS analysis (reference value: 98.2%); format: functional
Jurkat [3] = assay: Cytostatic activity against eFluor670-labelled human Jurkat cells assessed as live cells at 10 ng/ml measured on day 1 post dose by Hoechst-33258 staining-based FACS analysis (reference value: 98.2%); format: functional
Jurkat [4] = assay: Cytostatic activity against eFluor670-labelled human Jurkat cells assessed as live cells at 10 ng/ml measured on day 2 post dose by Hoechst-33258 staining-based FACS analysis (reference value: 97%); format: functional
Jurkat [5] = assay: Cytostatic activity against eFluor670-labelled human Jurkat cells assessed as live cells at 10 ng/ml measured on day 3 post dose by Hoechst-33258 staining-based FACS analysis (reference value: 98.3%); format: functional
Jurkat [6] = assay: Cytostatic activity against eFluor670-labelled human Jurkat cells assessed as live cells at 10 ng/ml measured on day 4 post dose by Hoechst-33258 staining-based FACS analysis (reference value: 97.3%); format: functional
Jurkat [7] = assay: Cytostatic activity against eFluor670-labelled human Jurkat cells assessed as live cells at 10 ng/ml measured on day 5 post dose by Hoechst-33258 staining-based FACS analysis (reference value: 97%); format: functional
NALM-6 [8] = assay: Cytostatic activity against eFluor670-labelled human NALM6 cells assessed as live cells at 5 ng/ml measured immediately after compound addition by Hoechst-33258 staining-based FACS analysis (reference value: 95.8%); format: functional
NALM-6 [9] = assay: Cytostatic activity against eFluor670-labelled human NALM6 cells assessed as live cells at 5 ng/ml measured on day 1 by Hoechst-33258 staining-based FACS analysis (reference value: 95.5%); format: functional
NALM-6 [10] = assay: Cytostatic activity against eFluor670-labelled human NALM6 cells assessed as live cells at 5 ng/ml measured on day 2 by Hoechst-33258 staining-based FACS analysis (reference value: 97.7%); format: functional
NALM-6 [11] = assay: Cytostatic activity against eFluor670-labelled human NALM6 cells assessed as live cells at 5 ng/ml measured on day 3 by Hoechst-33258 staining-based FACS analysis (reference value: 98.6%); format: functional
NALM-6 [12] = assay: Cytostatic activity against eFluor670-labelled human NALM6 cells assessed as live cells at 5 ng/ml measured on day 4 by Hoechst-33258 staining-based FACS analysis (reference value: 98.6%); format: functional
NALM-6 [13] = assay: Cytostatic activity against eFluor670-labelled human NALM6 cells assessed as live cells at 5 ng/ml measured on day 5 by Hoechst-33258 staining-based FACS analysis (reference value: 98.6%); format: functional
REH [14] = assay: Cytostatic activity against eFluor670-labelled human REH cells assessed as live cells at 20 ng/ml measured immediately after compound addition by Hoechst-33258 staining-based FACS analysis (reference value: 44.1%); format: functional
REH [15] = assay: Cytostatic activity against eFluor670-labelled human REH cells assessed as live cells at 20 ng/ml measured on day 1 by Hoechst-33258 staining-based FACS analysis (reference value: 89.8%); format: functional
REH [16] = assay: Cytostatic activity against eFluor670-labelled human REH cells assessed as live cells at 20 ng/ml measured on day 2 by Hoechst-33258 staining-based FACS analysis (reference value: 90.8%); format: functional
REH [17] = assay: Cytostatic activity against eFluor670-labelled human REH cells assessed as live cells at 20 ng/ml measured on day 4 by Hoechst-33258 staining-based FACS analysis (reference value: 88%); format: functional
REH [18] = assay: Cytostatic activity against eFluor670-labelled human REH cells assessed as live cells at 20 ng/ml measured on day 5 by Hoechst-33258 staining-based FACS analysis (reference value: 85.6%); format: functional
[19] = Cytotoxicity against PHA/LPS-stimulated CD3-positive T-lymphocytes in eFluor-670-labeled human PBMC assessed as divided cells at 5 ng/ml administered post 18 hrs of PHA/LPS-stimulation measured after 72 hrs by Hoechst-33258 staining-based FACS analysis (reference value: 24.2%); format: toxicity; settings: t-cell
In short: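 PBMC were labelled with 1 μmol/L CPD, stimulated with PHA (5 μg/mL) plus LPS (1 μg/mL), and seeded at 3 × 10^5 cells/well in 300 μL. Compound was added after 18 h and left for 72 h. Cells were stained with anti-CD3. Unstimulated cells set the CPD+ gate. Proliferation index, division index and % divided were calculated for CPD+CD3+ Hoechst-negative cells.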

Row | SMILES | Cmax [1] | Activity (Jurkat [2]) | Activity (Jurkat [3]) | Activity (Jurkat [4]) | Activity (Jurkat [5]) | Activity (Jurkat [6]) | Activity (Jurkat [7]) | Activity (NALM-6 [8]) | Activity (NALM-6 [9]) | Activity (NALM-6 [10]) | Activity (NALM-6 [11]) | Activity (NALM-6 [12]) | Activity (NALM-6 [13]) | Activity (REH [14]) | Activity (REH [15]) | Activity (REH [16]) | Activity (REH [17]) | Activity (REH [18]) | Activity [19]
1 | CN(Cc1cnc2nc(N)nc(N)c2n1)c1ccc(C(=O)N[C@@H](CCC(=O)O)C(=O)O)cc1 [METHOTREXATE] | > 1000 µM | – | – | – | – | – | – | – | – | – | – | – | – | – | – | – | – | – | –
2 | COc1cccc2c1C(=O)c1c(O)c3c(c(O)c1C2=O)C[C@@](O)(C(=O)CO)C[C@@H]3O[C@H]1C[C@H](N)[C@H](O)[C@H](C)O1 [DOXORUBICIN] | – | 98.2% | 97% | 78.5% | 42.8% | 9.46% | 10.5% | 95.8% | 95.2% | 96.5% | 96.3% | 93.8% | 87.8% | 44.1% | 73.5% | 26.7% | 2.72% | 1.19% | 18.1%
